# Assay results: ChEMBL document CHEMBL1156144, “Biaryl ethers as novel non-nucleoside reverse transcriptase inhibitors with improved potency against key mutant viruses” (J Med Chem, 2009)
# Assays:
# [1] = Volume of distribution in Sprague-Dawley rat at 2 mg/kg, iv; assay type: ADME, organism-based; design: dose 2 mg/kg, route intravenous; conditions: in vivo
# [2] = test system: Human immunodeficiency virus; assay: Antiviral activity against wild type HIV H9-3B infected in human MT2 cells assessed as inhibition of viral replication measuring p24 level after 3 days in presence of 10% fetal bovine serum; assay type: functional; conditions: Human immunodeficiency virus 1, MT2, Serum; read-out: CIC95
# Summary of the method: (§1)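 Multiple-cycle spread assay in MT2 cells with wild-type H9IIIB virus. Cells were infected overnight at moi ≈ 0.01 without compound, washed, then cultured 3 days across varying compound concentrations in RPMI 1640 with 10% FBS or 50% NHS. p24 was measured in supernatants. CIC95 is the lowest concentration inhibiting replication ≥95%, as the geometric mean of ≥2 determinations.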
# [3] = Clearance in Sprague-Dawley rat at 2 mg/kg, iv; assay type: ADME, organism-based; design: dose 2 mg/kg, route intravenous; conditions: in vivo
# [4] = test system: Human immunodeficiency virus; assay: Antiviral activity against HIV with reverse transcriptase Y181C mutant infected in human MT2 cells assessed as inhibition of viral replication measuring p24 level after 3 days in presence of 10% fetal bovine serum; assay type: functional; conditions: Human immunodeficiency virus 1, MT2, Serum, 72 h; read-out: CIC95
# Summary of the method: (§2)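 Multiple-cycle replication (Spread) assay in MT2 cells with H9IIIB-background mutant virus. Cells were infected overnight at moi ≈ 0.01 without compound, washed, then cultured 3 days across a range of compound concentrations in medium with 10% FBS. p24 was measured in supernatants. CIC95 is the lowest concentration inhibiting replication by ≥95%, reported as the geometric mean of ≥2 determinations.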
# [5] = test system: Human immunodeficiency virus; assay: Antiviral activity against HIV with reverse transcriptase K103N mutant infected in human MT2 cells assessed as inhibition of viral replication measuring p24 level after 3 days in presence of 10% fetal bovine serum; assay type: functional; conditions: Human immunodeficiency virus 1, MT2, Serum, 72 h; read-out: CIC95; summary of the method: as §2
# [6] = Half life in Sprague-Dawley rat at 2 mg/kg, iv; assay type: ADME, organism-based; design: dose 2 mg/kg, route intravenous; conditions: in vivo
# [7] = test system: Human immunodeficiency virus; assay: Antiviral activity against HIV with reverse transcriptase K103N/Y181C double mutant infected in human MT2 cells assessed as inhibition of viral replication measuring p24 level after 3 days in presence of 10% fetal bovine serum; assay type: functional; conditions: Human immunodeficiency virus 1, MT2, Serum, 72 h; read-out: CIC95; summary of the method: as §2
# [8] = test system: Human immunodeficiency virus; assay: Antiviral activity against wild type HIV H9-3B infected in human MT2 cells assessed as inhibition of viral replication measuring p24 level after 3 days in presence of 50% normal human serum; assay type: functional; conditions: Human immunodeficiency virus 1, H9-3B, 72 h, read-out: CIC95; summary of the method: as §1
# [9] = Inhibition of RNA-dependent DNA polymerase activity of wild type HIV reverse transcriptase assessed as BrdU incorporation by standard ECL assay; design: species or system Human immunodeficiency virus
# Summary of the method: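 Purified recombinant wild-type RT polymerase activity was measured using a 500-nt heteropolymeric RNA template and a biotinylated DNA primer. BrdU incorporation was detected with a ruthenylated anti-BrdU antibody by electrochemiluminescence. Ki is the geometric mean of at least two determinations, each within 25% of the mean.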
# [10] = target: Human immunodeficiency virus type 1 reverse transcriptase (Human immunodeficiency virus 1, UniProt Q72547, K103N); assay: Inhibition of RNA-dependent DNA polymerase activity of recombinant HIV reverse transcriptase K103N mutant assessed as BrdU incorporation by standard ECL assay
# [11] = test system: Rattus norvegicus; assay: AUC in Sprague-Dawley rat at 2 mg/kg, iv; assay type: ADME, organism-based, Plasma; design: dose 2 mg/kg, route intravenous; conditions: in vivo
# [12] = test system: Human immunodeficiency virus; assay: Antiviral activity against HIV with reverse transcriptase K101E/G190A double mutant assessed as inhibition of viral replication; assay type: functional, organism-based; conditions: Human immunodeficiency virus 1
# [13] = test system: Human immunodeficiency virus; assay: Antiviral activity against HIV with reverse transcriptase K103N/P225H double mutant assessed as inhibition of viral replication; assay type: functional, organism-based; conditions: Human immunodeficiency virus 1
# [14] = test system: Human immunodeficiency virus; assay: Antiviral activity against HIV with reverse transcriptase MDRC4 mutant assessed as inhibition of viral replication; assay type: functional, organism-based; conditions: Human immunodeficiency virus 1
# [15] = test system: Human immunodeficiency virus; assay: Antiviral activity against HIV with reverse transcriptase Y181C/G190A double mutant assessed as inhibition of viral replication; assay type: functional, organism-based; conditions: Human immunodeficiency virus 1
# [16] = test system: Human immunodeficiency virus; assay: Antiviral activity against HIV with reverse transcriptase MDRC4 mutant assessed as inhibition of viral replication relative to wild type; assay type: functional
# [17] = test system: Human immunodeficiency virus; assay: Antiviral activity against HIV with reverse transcriptase V106A/G190A/F227L mutant assessed as inhibition of viral replication; assay type: functional, organism-based; conditions: Human immunodeficiency virus 1
# [18] = test system: Human immunodeficiency virus; assay: Antiviral activity against HIV with reverse transcriptase Y181C mutant assessed as inhibition of viral replication; assay type: functional, organism-based; conditions: Human immunodeficiency virus 1
# [19] = test system: Human immunodeficiency virus; assay: Antiviral activity against HIV with reverse transcriptase Y181C mutant assessed as inhibition of viral replication relative to wild type; assay type: functional
# [20] = test system: Human immunodeficiency virus; assay: Antiviral activity against HIV with reverse transcriptase K103N/P225H double mutant assessed as inhibition of viral replication relative to wild type; assay type: functional
# [21] = test system: Human immunodeficiency virus; assay: Antiviral activity against HIV with reverse transcriptase K103N/Y181C/G190A mutant assessed as inhibition of viral replication; assay type: functional, organism-based; conditions: Human immunodeficiency virus 1
# [22] = test system: Human immunodeficiency virus; assay: Antiviral activity against HIV with reverse transcriptase K103N mutant assessed as inhibition of viral replication relative to wild type; assay type: functional
# [23] = test system: Human immunodeficiency virus; assay: Antiviral activity against HIV with reverse transcriptase K101E/Y181C/G190A mutant assessed as inhibition of viral replication; assay type: functional, organism-based; conditions: Human immunodeficiency virus 1
# [24] = test system: Human immunodeficiency virus; assay: Antiviral activity against HIV with reverse transcriptase K101E/G190A double mutant assessed as inhibition of viral replication relative to wild type; assay type: functional
# [25] = test system: Human immunodeficiency virus; assay: Antiviral activity against HIV with reverse transcriptase V106A/G190A/F227L mutant assessed as inhibition of viral replication relative to wild type; assay type: functional
# [26] = test system: Human immunodeficiency virus; assay: Antiviral activity against HIV with reverse transcriptase K101E/Y181C/G190A mutant assessed as inhibition of viral replication relative to wild type; assay type: functional
# [27] = test system: Human immunodeficiency virus; assay: Antiviral activity against HIV with reverse transcriptase K103N/G190A double mutant assessed as inhibition of viral replication; assay type: functional, organism-based; conditions: Human immunodeficiency virus 1
# [28] = test system: Human immunodeficiency virus; assay: Antiviral activity against HIV with reverse transcriptase G190A mutant assessed as inhibition of viral replication relative to wild type; assay type: functional
# [29] = test system: Human immunodeficiency virus; assay: Antiviral activity against HIV with reverse transcriptase CNDO mutant assessed as inhibition of viral replication; assay type: functional, organism-based; conditions: Human immunodeficiency virus 1
# [30] = test system: Human immunodeficiency virus; assay: Antiviral activity against HIV with reverse transcriptase CNDO mutant assessed as inhibition of viral replication relative to wild type; assay type: functional
# [31] = test system: Human immunodeficiency virus; assay: Antiviral activity against HIV with reverse transcriptase Y181C/G190A double mutant assessed as inhibition of viral replication relative to wild type; assay type: functional
# [32] = test system: Human immunodeficiency virus; assay: Antiviral activity against HIV with reverse transcriptase K103N mutant assessed as inhibition of viral replication; assay type: functional, organism-based; conditions: Human immunodeficiency virus 1
# [33] = test system: Human immunodeficiency virus; assay: Antiviral activity against HIV with reverse transcriptase L100I/K103N double mutant assessed as inhibition of viral replication relative to wild type; assay type: functional
# [34] = test system: Human immunodeficiency virus; assay: Antiviral activity against HIV with reverse transcriptase K103N/Y181C double mutant assessed as inhibition of viral replication; assay type: functional, organism-based; conditions: Human immunodeficiency virus 1
# [35] = test system: Human immunodeficiency virus; assay: Antiviral activity against HIV with reverse transcriptase G190A mutant assessed as inhibition of viral replication; assay type: functional, organism-based; conditions: Human immunodeficiency virus 1
# [36] = test system: Human immunodeficiency virus; assay: Antiviral activity against HIV with reverse transcriptase L100I mutant assessed as inhibition of viral replication; assay type: functional, organism-based; conditions: Human immunodeficiency virus 1
# [37] = test system: Human immunodeficiency virus; assay: Antiviral activity against HIV with reverse transcriptase G190S mutant assessed as inhibition of viral replication relative to wild type; assay type: functional
# [38] = test system: Human immunodeficiency virus; assay: Antiviral activity against HIV with reverse transcriptase K103N/Y181C/G190A mutant assessed as inhibition of viral replication relative to wild type; assay type: functional
# [39] = test system: Human immunodeficiency virus; assay: Antiviral activity against HIV with reverse transcriptase G190S mutant assessed as inhibition of viral replication; assay type: functional, organism-based; conditions: Human immunodeficiency virus 1
# [40] = test system: Human immunodeficiency virus; assay: Antiviral activity against HIV with reverse transcriptase K103N/G190A double mutant assessed as inhibition of viral replication relative to wild type; assay type: functional
# [41] = test system: Human immunodeficiency virus; assay: Antiviral activity against HIV with reverse transcriptase L100I mutant assessed as inhibition of viral replication relative to wild type; assay type: functional
# [42] = test system: Human immunodeficiency virus; assay: Antiviral activity against HIV with reverse transcriptase Y188L mutant assessed as inhibition of viral replication; assay type: functional, organism-based; conditions: Human immunodeficiency virus 1
# [43] = test system: Human immunodeficiency virus; assay: Antiviral activity against HIV with reverse transcriptase Y188L mutant assessed as inhibition of viral replication relative to wild type; assay type: functional
# [44] = test system: Human immunodeficiency virus; assay: Antiviral activity against HIV with reverse transcriptase L100I/K103N double mutant assessed as inhibition of viral replication; assay type: functional, organism-based; conditions: Human immunodeficiency virus 1
# [45] = test system: Human immunodeficiency virus; assay: Antiviral activity against HIV with reverse transcriptase K103N/Y181C double mutant assessed as inhibition of viral replication relative to wild type; assay type: functional
compound,measurement,setting,value
N#Cc1cc(Cl)cc(Oc2cc(OCc3n[nH]c4ncccc34)cc(Cl)c2Cl)c1,Vd,[1],1.8 L/kg
same,IC95,[2],0.018 µM
same,clearance,[3],0.33 L/h/kg
same,IC95,[4],0.031 µM
same,IC95,[5],0.034 µM
same,half-life,[6],9.4 h
same,IC95,[7],0.277 µM
same,IC95,[8],0.103 µM
same,Ki,[9],0.0027 µM
same,Ki,[10],0.0046 µM
same,AUC,[11],3.5 µM
N#Cc1cc(Cl)cc(Oc2cc(OCc3noc4nc(N)ccc34)ccc2Cl)c1,Vd,[1],44.7 L/kg
same,IC95,[2],0.011 µM
same,clearance,[3],5.6 L/h/kg
same,IC95,[4],0.093 µM
same,IC95,[5],0.034 µM
same,half-life,[6],5.8 h
same,IC95,[7],0.278 µM
same,IC95,[8],0.034 µM
same,Ki,[9],0.0003 µM
same,Ki,[10],0.0004 µM
same,AUC,[11],0.8 µM
O=C1Nc2ccc(Cl)cc2[C@@](C#CC2CC2)(C(F)(F)F)O1 [EFAVIRENZ],IC50,[12],0.0174 µM
same,IC50,[13],0.153 µM
same,IC50,[14],0.008 µM
same,IC50,[15],0.0077 µM
same,fold change (FC),[16],16
same,IC50,[17],> 0.5 µM
same,IC50,[18],0.0011 µM
same,fold change (FC),[19],2.2
same,fold change (FC),[20],306.2
same,IC50,[21],> 0.5 µM
same,fold change (FC),[22],33.6
same,IC50,[23],0.106 µM
same,fold change (FC),[24],34.8
same,fold change (FC),[25],>454
same,fold change (FC),[26],213
same,IC50,[27],0.141 µM
same,fold change (FC),[28],7.2
same,IC50,[29],0.0005 µM
same,fold change (FC),[30],1
same,fold change (FC),[31],15.4
same,IC50,[32],0.0168 µM
same,fold change (FC),[33],>454
same,IC50,[34],0.0278 µM
same,IC50,[35],0.0036 µM
same,IC50,[36],0.021 µM
same,fold change (FC),[37],229
same,fold change (FC),[38],>454
same,IC50,[39],0.115 µM
same,fold change (FC),[40],281.4
same,fold change (FC),[41],42
same,IC50,[42],0.124 µM
same,fold change (FC),[43],248.6
same,IC50,[44],> 0.5 µM
same,fold change (FC),[45],55.6
